From ChEMBL document CHEMBL1128424, “New orally active serine protease inhibitors” (J Med Chem, 1995)

Assays:
[1] = Area under the plasma concentration was determined in fasted Beagle dogs after peroral administration of 20 mg/kg; format: ADME, organism-based, Canis lupus familiaris; set-up: dose 20 mg/kg, route oral; conditions: dog, po
Method in brief: (§1)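 Fasted beagle dogs dosed orally; plasma (0.2 mL) deproteinized with acetonitrile containing 1% methanesulfonic acid at 5 °C, centrifuged 10 min at 3000 rpm at 5 °C, analyzed by HPLC with n-propyl or iso-amyl 4-hydroxybenzoate as internal standard.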

Chymotrypsinogen A = Chymotrypsinogen A (Bos taurus, UniProt P00766); experiment: Concentration required to inhibit enzymatic cleavage of the chromogenic substrate (Suc-Ala-Ala-Pro-Phe-pNA) for chymotrypsin in vitro.
Neutrophil elastase = biological target: T1, Neutrophil elastase (Homo sapiens, UniProt P08246); experiment: Concentration required to inhibit enzymatic cleavage of the chromogenic substrate (MeO-Suc-Ala-Ala-Pro-Val-pNA) for sputum elastase in vitro.
T1 sequence (P08246 whole entry): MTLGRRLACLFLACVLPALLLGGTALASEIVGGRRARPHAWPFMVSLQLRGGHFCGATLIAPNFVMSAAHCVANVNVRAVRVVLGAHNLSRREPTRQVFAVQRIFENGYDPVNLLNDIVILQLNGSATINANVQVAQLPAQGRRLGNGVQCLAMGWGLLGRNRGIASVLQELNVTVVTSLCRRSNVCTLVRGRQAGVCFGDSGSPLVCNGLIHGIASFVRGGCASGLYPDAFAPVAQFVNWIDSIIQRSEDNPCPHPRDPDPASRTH

Plasma kallikrein = Plasma kallikrein (Homo sapiens, UniProt P03952); experiment: Concentration required to inhibit enzymatic cleavage of the chromogenic substrate (H-D-Pro-Phe-Arg-pNA) for plasma kallikrein in vitro.
Chain of Plasma kallikrein (P03952 whole entry, looked up): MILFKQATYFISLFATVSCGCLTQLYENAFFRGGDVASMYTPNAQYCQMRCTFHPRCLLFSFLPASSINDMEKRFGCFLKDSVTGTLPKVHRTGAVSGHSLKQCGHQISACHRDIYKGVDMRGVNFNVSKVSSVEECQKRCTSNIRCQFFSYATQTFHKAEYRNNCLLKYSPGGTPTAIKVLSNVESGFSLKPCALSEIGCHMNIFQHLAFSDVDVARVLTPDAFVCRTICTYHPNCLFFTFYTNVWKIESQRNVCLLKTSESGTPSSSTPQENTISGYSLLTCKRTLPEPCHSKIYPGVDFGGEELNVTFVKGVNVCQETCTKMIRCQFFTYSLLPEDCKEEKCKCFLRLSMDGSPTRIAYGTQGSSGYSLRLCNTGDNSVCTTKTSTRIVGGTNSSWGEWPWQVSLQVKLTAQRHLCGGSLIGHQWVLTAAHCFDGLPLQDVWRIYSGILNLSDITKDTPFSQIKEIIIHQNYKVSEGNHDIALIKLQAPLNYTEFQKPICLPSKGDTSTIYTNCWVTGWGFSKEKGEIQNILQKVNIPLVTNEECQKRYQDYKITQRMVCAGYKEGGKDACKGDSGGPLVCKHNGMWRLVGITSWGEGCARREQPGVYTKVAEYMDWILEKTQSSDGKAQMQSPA

Kallikrein-1 = Kallikrein-1 (Homo sapiens, UniProt P06870); experiment: Concentration required to inhibit enzymatic cleavage of the chromogenic substrate (H-D-Val-Leu-Arg-pNA) for pancreatic kallikrein in vitro.
Chain of Kallikrein-1 (P06870 whole entry): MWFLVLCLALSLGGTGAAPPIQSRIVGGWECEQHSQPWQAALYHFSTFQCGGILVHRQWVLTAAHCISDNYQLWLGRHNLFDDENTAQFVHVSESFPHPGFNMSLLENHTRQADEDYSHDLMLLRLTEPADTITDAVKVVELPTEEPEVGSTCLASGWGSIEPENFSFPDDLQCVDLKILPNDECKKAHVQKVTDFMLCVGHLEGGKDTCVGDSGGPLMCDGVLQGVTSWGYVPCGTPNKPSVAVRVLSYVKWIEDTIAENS

Plasminogen = Plasminogen (Rattus norvegicus, UniProt Q01177); experiment: Concentration required to inhibit enzymatic cleavage of the chromogenic substrate (H-D-Val-Leu-Lys-pNA) for plasmin in vitro.
Chain of Plasminogen (Q01177 97-581 limits assumed): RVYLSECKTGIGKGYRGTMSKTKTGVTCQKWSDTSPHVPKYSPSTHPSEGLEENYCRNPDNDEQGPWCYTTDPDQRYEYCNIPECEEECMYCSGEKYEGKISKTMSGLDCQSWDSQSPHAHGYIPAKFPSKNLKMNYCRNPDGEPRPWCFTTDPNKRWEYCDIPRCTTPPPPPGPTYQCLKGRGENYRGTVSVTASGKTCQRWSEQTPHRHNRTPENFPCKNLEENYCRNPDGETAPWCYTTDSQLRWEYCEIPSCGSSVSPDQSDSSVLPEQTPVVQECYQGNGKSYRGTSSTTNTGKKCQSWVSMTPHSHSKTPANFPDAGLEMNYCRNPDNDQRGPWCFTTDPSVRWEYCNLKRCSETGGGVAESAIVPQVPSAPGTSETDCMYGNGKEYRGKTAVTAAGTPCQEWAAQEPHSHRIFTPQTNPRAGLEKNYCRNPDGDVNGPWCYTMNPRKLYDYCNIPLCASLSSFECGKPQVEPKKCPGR
Chain of Plasminogen (Q01177 582-812 limits assumed): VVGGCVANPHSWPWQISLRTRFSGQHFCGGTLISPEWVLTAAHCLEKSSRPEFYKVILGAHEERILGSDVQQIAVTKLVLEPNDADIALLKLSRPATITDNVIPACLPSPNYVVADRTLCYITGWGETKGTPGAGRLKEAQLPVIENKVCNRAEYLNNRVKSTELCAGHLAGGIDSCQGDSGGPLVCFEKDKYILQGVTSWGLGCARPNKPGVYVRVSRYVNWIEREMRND

[2] = Concentration required to inhibit enzymatic cleavage of the chromogenic substrate (Suc-Ala-Ala-Ala-AMC) for pancreatic elastase in vitro.; set-up: species or system Homo sapiens
Serine protease 1 = Serine protease 1 (Homo sapiens, UniProt P07477); experiment: Concentration required to inhibit enzymatic cleavage of the chromogenic substrate (Boc-Phe-Ser-Arg-AMC) for trypsin in vitro.
Chain of Serine protease 1 (P07477 whole entry): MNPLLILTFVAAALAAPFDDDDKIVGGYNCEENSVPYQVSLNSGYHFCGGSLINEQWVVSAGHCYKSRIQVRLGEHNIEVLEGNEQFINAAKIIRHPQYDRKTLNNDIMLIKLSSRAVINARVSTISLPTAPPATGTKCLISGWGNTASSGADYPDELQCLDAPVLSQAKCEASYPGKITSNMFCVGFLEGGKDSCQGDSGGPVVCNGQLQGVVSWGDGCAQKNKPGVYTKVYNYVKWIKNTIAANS

Cathepsin G = biological target: T2, Cathepsin G (Homo sapiens, UniProt P08311); experiment: Concentration required to inhibit enzymatic cleavage of the chromogenic substrate (MeO-Suc-Ala-Ala-Pro-Met-pNA) for cathepsin G in vitro.
T2 sequence (P08311 whole entry): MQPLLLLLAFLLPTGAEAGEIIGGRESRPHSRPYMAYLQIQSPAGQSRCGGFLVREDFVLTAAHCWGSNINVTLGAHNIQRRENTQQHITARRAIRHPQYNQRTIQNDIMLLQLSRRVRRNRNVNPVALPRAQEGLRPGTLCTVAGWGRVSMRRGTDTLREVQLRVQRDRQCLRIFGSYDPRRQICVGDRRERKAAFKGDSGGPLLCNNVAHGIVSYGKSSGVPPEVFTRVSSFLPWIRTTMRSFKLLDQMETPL

[3] = Area under the plasma concentration was determined in fasted Beagle dogs after peroral administration of 100 mg/kg; format: ADME, organism-based, Canis lupus familiaris; set-up: dose 100 mg/kg, route oral; conditions: dog, po; method in brief: as §1
[4] = Half-life in rat plasma.; format: ADME, organism-based
Method in brief: (§2)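 Compound in MeOH (1 mg/mL stock) incubated with rat or dog plasma, liver homogenate or small intestine homogenate at 37 °C for 120 min; aliquots taken at regular intervals into acetonitrile with 1% methanesulfonic acid at 5 °C, centrifuged 10 000 rpm 1 min, analyzed by HPLC to give hydrolysis half-life (min) and products.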

[5] = Half-life in rat liver homogenate.; format: ADME, organism-based; method in brief: as §2
[6] = Half-life in dog liver homogenate.; format: ADME, organism-based, Canis lupus familiaris; method in brief: as §2
[7] = Half-life in dog plasma.; format: ADME, organism-based, Canis lupus familiaris; method in brief: as §2
[8] = Half-life in dog small intestine homogenate.; format: ADME, organism-based, Canis lupus familiaris; method in brief: as §2
Prothrombin = Prothrombin (Homo sapiens, UniProt P00734); experiment: Concentration required to inhibit enzymatic cleavage of the chromogenic substrate (H-D-Phe-Pip-Arg-pNA) thrombin in vitro.
[9] = Half-life in rat small intestine homogenate.; format: ADME, organism-based; method in brief: as §2

| SMILES | AUC [1] [ng·h/mL] | IC50 (Chymotrypsinogen A) [µM] | IC50 (Neutrophil elastase) [µM] | IC50 (Plasma kallikrein) [µM] | IC50 (Kallikrein-1) [µM] | IC50 (Plasminogen) [µM] | IC50 [2] [µM] | IC50 (Serine protease 1) [µM] | IC50 (Cathepsin G) [µM] | AUC [3] [ng·h/mL] | half-life [4] [min] | half-life [5] [min] | half-life [6] [min] | half-life [7] [min] | half-life [8] [min] | IC50 (Prothrombin) [µM] | half-life [9] [min] |
| --- | --- | --- | --- | --- | --- | --- | --- | --- | --- | --- | --- | --- | --- | --- | --- | --- | --- |
| CN(C)C(=O)COC(=O)Cc1ccc(OC(=O)c2ccc(NC(=N)N)cc2)cc1.CS(=O)(=O)O [CAMOSTAT MESILATE] | 1820 | > 100 | > 100 | 1.48 | 34.1 | 2.62 | > 100 | 0.0506 | > 100 |  |  |  |  |  |  |  |  |
| C=CCN(CC(=O)O)C(=O)/C(C)=C/c1ccc(C(=O)Oc2ccc(C(=N)N)cc2)cc1.CS(=O)(=O)O | 5230 | > 100 | > 100 | 0.0965 | > 100 | 1.83 | > 100 | 0.00413 | > 100 | 27000 | > 60 | > 60 | > 60 | 15 | > 60 | 35 | > 60 |
| N=C(N)Nc1ccc(C(=O)Oc2ccc(CC(=O)O)cc2)cc1 |  | > 100 | > 100 | 2.32 | > 100 | 12.5 | > 100 | 0.055 | > 100 |  |  |  |  |  |  | 108 |  |
| C=CCN(CC(=O)OCC)C(=O)/C(C)=C/c1ccc(C(=O)Oc2ccc(C(=N)N)cc2)cc1.CS(=O)(=O)O |  | > 100 | > 100 | 0.19 | 15.7 | 0.873 | > 100 | 0.0112 | > 100 |  | < 1 | < 1 | < 1 | 25 | > 60 | 3.66 | 11 |
